The subject of series [1] is Leishmania donovani. Kind of series: Antileishmanial activity against extracellular promastigote form of Leishmania donovani MHOM/IN/80/Dd8 expressing firefly luciferase gene assessed as inhibition of parasitic multiplication at 25 uM after 96 hrs by luminescence analysis. Format: functional. Particulars: for inhibition at 25 µM: MHOM/IN/80/Dd8, 96 h. In a few lines: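 Late-log luciferase-expressing Dd8 promastigotes, 5 × 10⁵/mL in complete M-199, incubated with compound at 24 °C for 96 h. Aliquot mixed with Steady Glo and luminescence read as RLU. Inhibition of multiplication taken from luciferase signal of treated versus untreated parasites.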

The test system of series [2] is Leishmania donovani. Kind of series: Antileishmanial activity against intracellular amastigote form of Leishmania donovani MHOM/IN/80/Dd8 expressing luciferase gene infected in mouse J774A1 cells after 72 hrs by luminescence analysis. Format: functional, organism-based. The note with it: MHOM/IN/80/Dd8, J774.A1, 72 h. In a few lines:
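J774A.1 macrophages (4 × 10⁴/mL, RPMI-1640 + 10% HIFBS, 37 °C, 5% CO₂), after 24 h infected with stationary-phase luciferase promastigotes (4 × 10⁵/mL). Free parasites washed off after 24 h. Compound added at up to 7 dilutions from 40 μM for 72 h. Luminescence read after Steady Glo in PBS. IC₅₀ from four-parameter Hill fit; at least duplicate measurements.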

The subject of series [3] is Leishmania donovani. The experiment in a line: Antileishmanial activity against Leishmania donovani MHOM/IN/80/Dd8 amastigotes infected in syrian golden hamster assessed as decrease in parasite count in spleen at 40 mg/kg/day, ip for 5 days measured on day 28 after last dose administration by giemsa staining. Format: functional, organism-based. The gist of the method:
(§1)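 Golden hamsters of either sex infected intracardially with 1 × 10⁷ L. donovani Dd8 amastigotes. After 15−20 days, pretreatment spleen biopsy; animals with +1 grade infection (5−10 amastigotes/100 spleen cell nuclei) used, 5−6 per compound. Aqueous suspensions dosed IP or PO for 5−10 consecutive days starting 2 days after biopsy. Splenic biopsies on day 7 and 28 after last dose, Giemsa counts; PI = 100 − [(ANAT×100)/(INAT×TIUC)].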

Series [4] has as its system Leishmania donovani. The experiment in a line: Antileishmanial activity against Leishmania donovani MHOM/IN/80/Dd8 amastigotes infected in syrian golden hamster assessed as decrease in parasite count in spleen at 40 mg/kg/day, ip for 5 days measured on day 7 after last dose administration by giemsa staining. Format: functional, organism-based. The gist of the method: as §1

Series [5] can be described thus: Cytotoxicity against African green monkey Vero cells after 72 hrs by MTT assay. Format: cell-based. Particulars: chlorocebus sabaeus. The gist of the method: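 Vero cells at 1 × 10⁵/mL exposed to seven concentrations from 400 μM at 37 °C, 5% CO₂, for 72 h. MTT (5 mg/mL) added for 2 h at 37 °C, formazan dissolved in DMSO, absorbance read at 544 nm. CC₅₀ estimated by the Huber and Koella method; at least duplicate measurements.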
Background: Tetrazolium dyes change colour on reduction, which living cells bring about.

Series [6] can be described thus: Selectivity index, ratio of CC50 for African green monkey Vero cells to IC50 for Leishmania donovani MHOM/IN/80/Dd8 intracellular amastigote form expressing luciferase gene infected in mouse J774A1 cells. Format: functional, J774.A1. In a few lines: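 Ratio of CC₅₀ in Vero cells (72 h MTT) to IC₅₀ against luciferase-expressing amastigotes in J774A.1 macrophages (72 h luminescence).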

Series [7] can be described thus: Cytotoxicity against mouse J774A1 cells infected with Leishmania donovani expressing luciferase gene. Format: cell-based. Particulars: j774.a1.
The subject of series [8] is Leishmania donovani. Kind of series: Antileishmanial activity against Leishmania donovani MHOM/IN/80/Dd8 amastigotes infected in syrian golden hamster assessed as decrease in parasite count in spleen at 30 mg/kg/day, po for 5 days measured on day 28 after last dose administration by giemsa staining. Format: functional. The note with it: MHOM/IN/80/Dd8, Spleen. In a few lines: as §1

The subject of series [9] is Leishmania donovani. Kind of series: Antileishmanial activity against Leishmania donovani MHOM/IN/80/Dd8 amastigotes infected in syrian golden hamster assessed as decrease in parasite count in spleen at 30 mg/kg/day, po for 5 days measured on day 7 after last dose administration by giemsa staining. Format: functional. The note with it: MHOM/IN/80/Dd8, Spleen. The gist of the method:
as §1

The test system of series [10] is Leishmania donovani. Kind of series: Antileishmanial activity against Leishmania donovani MHOM/IN/80/Dd8 amastigotes infected in syrian golden hamster assessed as decrease in parasite count in spleen at 50 mg/kg/day, po for 5 days measured on day 28 after last dose administration by giemsa staining. Format: functional. Particulars: MHOM/IN/80/Dd8, Spleen. The gist of the method:
as §1

Series [11] deals with Leishmania donovani. The experiment in a line: Antileishmanial activity against Leishmania donovani MHOM/IN/80/Dd8 amastigotes infected in syrian golden hamster assessed as decrease in parasite count in spleen at 50 mg/kg/day, po for 5 days measured on day 7 after last dose administration by giemsa staining. Format: functional. Particulars: MHOM/IN/80/Dd8, Spleen. In a few lines: as §1

Results on 17 compounds are retold here after ChEMBL document CHEMBL3259690, “Synthesis, structure-activity relationships, and biological studies of chromenochalcones as potential antileishmanial agents” (J Med Chem, 2014).

Activity calls are given as the source filed them. The calls are words filed in the database; no cut-off is given here.

As a reminder, the inhibition is the share of the control response that was lost under treatment. By IC50 is commonly meant the concentration needed to halve the response being measured. Take `CC(C)=CCCC1(C)C=Cc2c(ccc(C(=O)/C=C/c3ccc4oc(C(=O)c5ccccc5)cc4c3)c2O)O1` (stereo unspecified): in series [1], the inhibition at 25 µM amounted to 94.4%. The half-maximal inhibitory concentration (IC50) in series [2] is > 20 µM.
As for `COc1ccc(C(=O)c2cc3cc(/C=C/C(=O)c4ccc5c(c4O)C=CC(C)(CCC=C(C)C)O5)ccc3o2)cc1` (stereo unspecified), the inhibition at 25 µM in series [1] is 92.9%. In addition, the IC50 in series [2] is > 20 µM.
With `CC(C)=CCCC1(C)C=Cc2c(ccc(/C=C/C(=O)c3ccc(C)cc3)c2O)O1` (stereo unspecified), in series [1], the inhibition at 25 µM stood at 92.7%. For the same compound, the IC50 in [2] was > 20 µM.
For `CC(C)=CCCC1(C)C=Cc2c(ccc(/C=C/C(=O)c3ccc(C)c(C)c3)c2O)O1` (stereo unspecified), in that order: 93.2% and > 20 µM.
On to sodium stibogluconate, for which the inhibition entry in series [1] is “inactive”. The inhibition in series [3] is 72.5%; in series [4], 89.5%.
One may read the CC50 as the concentration that lowers cell viability or growth by half. Consider `CC(C)=CCCC1(C)C=Cc2c(ccc(C(=O)CCc3cccnc3)c2O)O1` (stereo unspecified), for which, in series [1], the inhibition at 25 µM is 98.5%. In addition, in series [5], the CC50 at 72 h worked out at 266 µM. In [2], this compound returned an IC50 of 11 µM. In series [6], the “Ratio CC50/IC50” value stood at 24.1.
On to `CC(C)=CCCC1(C)C=Cc2c(ccc(C(=O)/C=C/c3ccc(O)c(C=O)c3)c2O)O1` (stereo unspecified), for which, in [1], the inhibition at 25 µM came out at 94.6%. Moreover, the IC50 in [2] was > 20 µM.
Turning to `CC(C)=CCCC1(C)C=Cc2c(ccc(C(=O)/C=C/c3cc4cc(C)ccc4nc3Cl)c2O)O1` (stereo unspecified), the inhibition at 25 µM in [1] was found to be 100%. Besides, the Activity result in series [7] is on record as “Toxic”.
Take `CC(C)=CCCC1(C)C=Cc2c(ccc(C(=O)/C=C/c3ccc4occc4c3)c2O)O1` (stereo unspecified): the inhibition at 25 µM in [1] is 96.5%. Besides, the IC50 in series [2] is > 20 µM.
The term inhibition in vivo denotes the change of the read-out against control, counted positive when it falls. Regarding `CCCCCCCCCCCCCCCCOP(=O)([O-])OCC[N+](C)(C)C` [MILTEFOSINE], the inhibition at 25 µM in series [1] was determined as 100%. Moreover, the results for the inhibition in vivo at 30 mg/kg/day in series [8] and in [9] were 83.2% and 98.5%, respectively.
As for `CC(=O)N1N=C(c2ccc3c(c2O)C=CC(C)(CCC=C(C)C)O3)CC1c1cccnc1` (stereo unspecified), the inhibition at 25 µM in series [1] stood at 99.5%. In series [5], this compound registered a CC50 at 72 h of 88.5 µM. In addition, the IC50 in [2] was 6.4 µM. The “Ratio CC50/IC50” value in series [6] worked out at 13.8.
Turning to `COc1ccc(/C=C/C(=O)c2ccc3c(c2O)CCC(C)(CCCC(C)C)O3)cc1` (stereo unspecified), the inhibition at 25 µM in series [1] was found to be 62.3%. The IC50 in series [2] was > 20 µM.
In the case of `CC(C)=CCCC1(C)C=Cc2c(ccc(C(=O)/C=C/c3ccc(O)cc3)c2O)O1` (stereo unspecified) [LESPEOL], the inhibition at 25 µM in [1] was determined as 97.5%. The same compound had a CC50 at 72 h in series [5] of 190 µM. In series [2], this compound registered an IC50 of 16.5 µM. Besides, the “Ratio CC50/IC50” value in [6] is on record as 11.5.
Consider `CC(C)=CCCC1(C)C=Cc2c(ccc(C(=O)/C=C/c3cccnc3)c2OCCN2CCCCC2)O1` (stereo unspecified), for which the inhibition at 25 µM in [1] worked out at 99.8%. Moreover, the results for the inhibition in vivo at 50 mg/kg/day in series [10] and in series [11] were 50% and 73.2%, respectively. In [5], this compound yielded a half-maximal cytotoxic concentration (CC50) at 72 h of 65.2 µM. It took 1.7 µM to reach half-maximal inhibition in [2] (IC50). Also, the “Ratio CC50/IC50” value in series [6] is 38.3.
Turning to `CC(C)=CCCC1(C)C=Cc2c(ccc(C(=O)/C=C/c3cccc(-c4ncc(-c5cccc(O)c5)o4)c3)c2O)O1` (stereo unspecified), the inhibition at 25 µM in series [1] was 99.5%. Besides, in series [5], the CC50 at 72 h was > 400 µM. The compound further displayed an IC50 in series [2] of 5.8 µM. Besides, the “Ratio CC50/IC50” value in [6] was >68.9.
As to `CC(C)=CCCC1(C)C=Cc2c(ccc(C(=O)/C=C/c3cc(C=O)ccc3O)c2O)O1` (stereo unspecified), in [1], the inhibition at 25 µM came to 91.2%. In addition, in series [5], the CC50 at 72 h turned out to be 59.4 µM. Further, the IC50 in series [2] is 10.7 µM. In addition, in series [6], the “Ratio CC50/IC50” value is on record as 5.5.
In the case of `CC(C)=CCCC1(C)C=Cc2c(ccc(C(=O)/C=C/c3ccc(OCCN4CCCCC4)cc3)c2OCCN2CCCCC2)O1` (stereo unspecified), in [1], the inhibition at 25 µM was found to be 99.9%. Moreover, the IC50 in [2] is 6.3 µM. The “Ratio CC50/IC50” value in series [6] was found to be 31.9.
